“And” between values parts separate entries of the source, which are not always exact repeats. Identical values can stand only once.

Experiment [1] has as its system Mus musculus. Nature of the experiment: Number of mice with 50-day survival period after treating with 10 mg/Kg of compound out of 5 tested. In kind it is functional. The procedure, abridged: (§1)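 Groups of five female C3H mice received 7.5×10^6 Gardner lymphosarcoma (6C3 HED) cells per mouse intraperitoneally. Starting 1 day later, mice were dosed subcutaneously on the lower back once daily for 5 days, with test material in saline or 10% (CH₃)₂SO. Control mice received vehicle only. Read-outs were average survival in days and the number of mice surviving 50 days.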

The subject of experiment [2] is Mus musculus. The experiment in a line: Tested for anti-lymphosarcoma in mice at the dose of 10 mg/kg. In kind it is functional. The procedure, abridged: as §1
Experiment [3] deals with Mus musculus. Nature of the experiment: Tested for average survival days in control mice at a dose of 10 mg/Kg. In kind it is functional. The method, boiled down: as §1
For experiment [4], the system named is Mus musculus. Nature of the experiment: Number of mice with 50-day survival period in control group at a dose of 10 mg/Kg tested out of 5 mice treated. It is filed as functional. The method, boiled down: as §1
In experiment [5] the test system is Mus musculus. The experiment in a line: Tested for average survival days in control mice at a dose of 5 mg/Kg. In kind it is functional. The procedure, abridged:
as §1

In experiment [6] the test system is Mus musculus. The experiment in a line: Tested for anti-lymphosarcoma activity in mice at the dose of 5 mg/kg by determining average survivals.
Experiment [7] concerns Mus musculus. The experiment in a line: Number of mice with 50-day survival period in control group at a dose of 5 mg/Kg tested out of 5 mice treated. In kind it is functional. The method, boiled down:
as §1

The test system of experiment [8] is Mus musculus. The experiment in a line: Number of mice with 50-day survival period after treating with 5 mg/Kg of compound out of 5 tested. In kind it is functional. The procedure, abridged:
as §1

Experiment [9] is filed under the species Mus musculus. The experiment in a line: Tested for average survival days in mice (control). In kind it is functional. The method, boiled down:
as §1

The species entered for experiment [10] is Mus musculus. Nature of the experiment: Tested for anti-lymphosarcoma activity in mice (control) with 50-day survival period out of 5 tested. It is filed as functional. The method, boiled down:
as §1

The subject of experiment [11] is Mus musculus. The experiment in a line: Tested for anti-lymphosarcoma activity in mice at the dose of 10 mg/kg by determining average survivals. In kind it is functional. The procedure, abridged:
as §1

As for `CN(C)c1ccc(C(=C(c2ccc(N(C)C)cc2)c2ccc(N(C)C)cc2)c2ccc(N(C)C)cc2)cc1`, the No. of survivals in the experiment on Mus musculus [1] was 4; in the experiment on Mus musculus [4], 0; in the experiment with Mus musculus [7], 0; in the experiment with Mus musculus [8] it was 1. Also, the Average survival turned out to be 37.6 days in the experiment on Mus musculus [2], 14.8 days in the experiment on Mus musculus [3], 14.8 days with Mus musculus [5] and 21.5 days with Mus musculus [6].

Take `CN(C)c1ccc(C(=C2C=CC(=[N+](C)C)C=C2)C(c2ccc(N(C)C)cc2)c2ccc(N(C)C)cc2)cc1`: the No. of survivals in the experiment on Mus musculus [1] and in the experiment filed under Mus musculus [10] was 0 throughout. Besides, the results for the Average survival in the experiment filed under Mus musculus [9] and with Mus musculus [6] were 12.2 days and 13.2 days, respectively.

For `CN(C)c1ccc(C(=C2C=CC(=[N+](C)C)C=C2)C(=C2C=CC(=[N+](C)C)C=C2)c2ccc(N(C)C)cc2)cc1`, the No. of survivals with Mus musculus [1] turned out to be 4. In addition, the Average survival in the experiment listed under Mus musculus [9] is 14.8 days and 23 days; in the experiment with Mus musculus [11], 37.6 days and 42.8 days.
